Screens from PubChem BioAssay.
This excerpt belongs to a sample that is enriched for hits.
NALP3 yeast inh: NALP3 inhibition in yeast. Yeast reconstituted NLRP3/ASC/caspase-1, beta-gal luminescence, 24 h. inhibition, % at 10 µM. actives 0.39% (n = 330,000). AID 2825;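 active = inhibition of 50% or more; inactive = inhibition below 50%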;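 note: plate controls were induced DMSO wells for no effect and uninduced yeast grown without galactose for full effect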
PolyA inhibitor: blocks polyadenylation in yeast reporter cells. S. cerevisiae SKY197-pL101 polyadenylation reporter, beta-gal luminescence; efflux-impaired pdr1/pdr3 knockout yeast; score 100 = 6 SD above DMSO. activity score, % at 12 µM. actives 0.02% (n = 300,000);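 active = lowest replicate activity score at least 50, where 100 means six control SD above control mean; inconclusive = lowest score under 50 but half or more replicates reach 50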;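 note: yeast exposed to compound for 9 h at 30 °C; higher score means more reporter readthrough which indicates perturbed polyadenylation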
NALP1 yeast inh: blocks the NALP1 inflammasome reconstituted in yeast. S. cerevisiae NALP1/ASC/caspase-1 growth, X-gal OD620, 72 h. inhibition, % at 10 µM. actives 0.61% (n = 280,000); in the data active = inhibition mostly above about 24%, no sharp cut-off; inactive = mostly below about 32%
Lmaj promast: Leishmania major promastigote growth inhibition | inhibition, % at 10 µM | Leishmania major promastigotes, resazurin fluorescence viability | actives 9% (n = 200,000); in the data active = inhibition above about 50%;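 note: promastigotes grown with compound for 44 hours at 28 °C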
T cruzi repl: T. cruzi replication inhibition; T. cruzi beta-gal in NIH3T3, luminescence, 90 h; inhibition, % (test concentration not listed); actives 1.4% (n = 300,000);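 active = mean inhibition across valid replicates above about 55%, limit read from the data; inconclusive = mean below that limit but half or more replicates reach it; inactive = mean below it, under half of replicates reach it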;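 note: signal also drops with host cell toxicity which is not excluded here; 0% = plate median of DMSO wells and 100% = zero luminescence signal; higher percent means less beta-gal luminescence so fewer parasites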
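Test system: β-gal T. cruzi (Tulahuen C4) inside NIH/3T3 cells / Quantity: 5,000 cells/well / Measured by: luminescence from GalScreen with 0.05% NP40, read after 60 min / Medium: DMEM plus 2% FBS / Measure: parasite load inhibition, % / Reagent: Tulahuen C4 trypomastigotes, 5000/well / Schedule: co-culture of at least 90 h after 3 h attachment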
Calb FLC: C. albicans growth modulation with fluconazole. growth inhibition, % (test concentration not listed). AID 1979. actives 0.57% (n = 300,000). C. albicans CaCi-2 + fluconazole, Alamar Blue growth, 48 h;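 active = growth inhibition above about 58% in most replicates, limit read from the data, passing the limit was not always enough; inconclusive = exactly half the replicates above a set limit; inactive = most replicates below a set limit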;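 note: all wells also contain fluconazole at 8 µg/ml as a sub-toxic cotreatment; 0% = median of DMSO wells and 100% = median of geldanamycin control wells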
* = called active by the depositor; ? = inconclusive; . = not tested or not shown.

SMILES	NALP3 yeast inh	PolyA inhibitor	NALP1 yeast inh	Lmaj promast	T cruzi repl	Calb FLC
COc1ccc(/C=C/CN2CCN(Cc3ccc(F)cc3)C(CCO)C2)cc1 (configuration not stated)	7	5	5	68*	8	0
CN(C)CCC1CCN(c2cc(C#N)c(C#N)cc2[N+](=O)[O-])CC1	16	7	-1	55*	79*	29
c1ccc(C2[C@H]3CN(Cc4cccnc4)[C@H](c4ccccc4)C34CC2(c2ccccc2)C4)cc1 (some centres not stated)	3	2	.	.	36	-7
O=C(N/N=C/c1ccco1)c1cc(-c2ccccc2)nc2ccccc12	11	-5	14	.	-13	-3
CC1CCN(CCc2nc3cc(NS(=O)(=O)c4ccc(F)cc4)ccc3n2C)CC1	1	34	2	99*	-6	-3
CC[N+]1=C(C)C(C)(C)c2cc(C)ccc21	11	12	7	47	57*	-2
O=C(NCCC1=CCCCC1)C(=O)NCC1OCCCN1S(=O)(=O)c1cc(F)ccc1F (configuration not stated)	7	2	-14	4	1	2
COC(=O)c1ccc(-c2noc(CN(C)CC3CCCCO3)n2)cc1 (configuration not stated)	-6	7	0	-3	-1	-9
O=C(CSc1nc2ccccc2[nH]1)NCC1CCCO1 (configuration not stated)	13	22	22	-7	-2	3
O=C(CC1S/C(=N/N=C/c2c[nH]c3ccccc23)NC1=O)Nc1ccccc1 (configuration not stated)	1	0	32	79*	3	17
CC(C)(C)C(=O)NC(=S)Nc1ccc(F)cc1	15	-5	10	0	11	-6
COc1cc(S(=O)(=O)N2CCC(O)(c3cccc(C(F)(F)F)c3)CC2)ccc1-n1cnnn1	1	-9	6	-3	61*	1
Cc1cc(C)nc(NC2=NC3CCCCC3N2)n1 (configuration not stated)	-16	-2	11	64*	-18	0
CC1CN(c2ccc([N+](=O)[O-])cc2F)CCN1C(=O)c1ccco1 (configuration not stated)	23	0	8	.	-8	-2
COc1ccccc1N1CCN(S(=O)(=O)c2cn(C)nc2C)CC1	10	3	11	.	10	-4
Cc1occc1C(=O)NNC(=O)c1ccc(Br)o1	6	-1	13	-10	-2	-3
O=C(Nc1nc(-c2ccco2)c(-c2ccco2)s1)c1cnccn1	21	-15	.	.	70*	.
CN1CCN(c2ccc(Cl)cc2NC(=O)/C=C/c2ccc(F)cc2)CC1	29	-1	15	94*	41	4
CNC(=O)Nc1cccc2cccnc12	-5	19	44*	.	-19	10
CC1(C)CC(N=c2cc(-c3ccccc3)oc3ccc(Cl)cc23)CC(C)(C)N1	.	-1	0	101*	50	16
COc1ccc(NC(=S)N2CCC(N(C)CCN3CCOCC3)CC2)cc1Cl	8	-5	18	76*	29	-3
O=C(NCCN1CCOCC1)c1cn(CCc2ccccc2)nn1	4	14	38	-3	-5	0
COCc1c(Br)c(C)nc(OCC(=O)N/N=C/c2cc(C)n(-c3ccc([N+](=O)[O-])cc3)c2C)c1C#N	15	-10	28	-2	63*	?
CN=C1S/C(=C\c2ccc(N3CCOCC3)cc2C)C(=O)N1C	20	-3	24	37	3	-1
Cn1nnnc1SCc1csc(Nc2ccccc2)n1	-8	?	1	-3	-9	1
SMILES	NALP3 yeast inh	PolyA inhibitor	NALP1 yeast inh	Lmaj promast	T cruzi repl	Calb FLC
Cc1cccc(N2C(=O)CC(Sc3nccc(C)n3)C2=O)c1 (configuration not stated)	13	15	6	.	1	-5
C=CCN(CC=C)S(=O)(=O)c1ccc2nc(NC(=O)C3CCCO3)sc2c1 (configuration not stated)	1	5	30	68*	11	1
S=c1[nH]nc(-c2ccccn2)n1/N=C/c1c(Cl)cccc1Cl	17	-14	19	.	-15	-3
COc1cc(/C=N/NC(=O)c2c(C)nc3ccc(Cl)cn23)cc(OC)c1OC	-2	-7	-7	.	3	6
C#CC(=O)N(c1ccc(OC)c(OC)c1)C(C(=O)NC1CCCC1)c1cccs1 (configuration not stated)	-7	-10	36	100*	26	2
CC(C)(C)NCc1ccc(OCc2cccs2)cc1	9	.	5	100*	.	-9
Cc1cc(NC(=O)COC(=O)[C@@H](NS(=O)(=O)c2ccc(Br)cc2)C(C)C)no1	0	6	.	.	-16	111*
CCOc1ccc2c(c1)OC(c1ccc(C)cc1)(C(F)(F)F)NC2=O (configuration not stated)	17	-4	9	100*	51	?
CC(=O)Nc1ccc(NC(=O)CCCN2C(=O)c3ccccc3C2=O)cc1	0	7	14	-4	-14	108*
CC1=C(C(=O)OC(C)C)C(C)C(C(=O)OC(C)C)=C(C)N1	31	-8	29	2	20	0
COc1cc(CNCCO)ccc1OC1CCCC1	-14	1	-7	36	35	3
Cc1cc(Nc2c(C)n(C)n(-c3ccccc3)c2=O)n2c(nc3ccccc32)c1C#N	6	0	4	-5	-13	14
Cc1ccc(NC(=S)NNC(=O)CSc2nc3ccccc3c(=O)n2-c2ccc(C)cc2)cc1	-2	3	10	2	34	-1
CCOc1ccccc1CNC(=O)Cn1nc(C)c2c(C)n(-c3ccc(C)cc3)nc2c1=O	23	-23	1	.	1	60
O=C(CNc1ccccc1F)N/N=C/C1CC=CCC1 (configuration not stated)	5	.	-6	-8	.	123*
S=C(c1ccc(N2CCOCC2)cc1)N1CCCCC1	7	8	6	81*	0	-1
Cc1ccccc1CN1CCN(CC2CC2)CC1CCO (configuration not stated)	10	7	-49	.	-10	-6
CCn1nc(C(=O)NNC(=O)COc2ccc(OC)cc2)c2ccccc2c1=O	-4	15	26	-7	-2	-2
Cc1ccc(NC(=S)N/N=C/c2c(C)nn(-c3ccccc3)c2N2CCCC2)cc1	10	13	13	10	23	17
CCN(CC)CCNc1c2c(c(C#N)c3nc4ccccc4n13)CCCC2	28	?	28	96*	63*	24
Cc1c(N=Nc2c(-c3ccc([N+](=O)[O-])cc3)[nH]n(C(N)=S)c2=O)cccc1[N+](=O)[O-]	.	.	-7	65*	.	.
COCCCN(C(=S)Nc1cc(C)cc(C)c1)C(C)c1ccncc1 (configuration not stated)	6	4	19	82*	-13	-7
O=C(Nc1nnc(-c2ccccc2)o1)c1cccc(N2C(=O)CCC2=O)c1	-2	8	28	-9	-19	100*
Nc1n[nH]c(-c2ccccc2)n1	20	-5	11	-4	-16	-6
